ABCG2 inh: inhibitors of human ABCG2 transporter, ABCB1 counter-screen; hit rate 0.1% among 190,000; Q9UNQ0; IgMXP3 cells, JC-1 efflux, flow cytometry; inhibition, % at 6.6 µM; AID 1325;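 active = inhibition above 80%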;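 also: 0% = DMSO and 100% = nicardipine control wells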
Target sequence (Q9UNQ0 whole entry, looked up): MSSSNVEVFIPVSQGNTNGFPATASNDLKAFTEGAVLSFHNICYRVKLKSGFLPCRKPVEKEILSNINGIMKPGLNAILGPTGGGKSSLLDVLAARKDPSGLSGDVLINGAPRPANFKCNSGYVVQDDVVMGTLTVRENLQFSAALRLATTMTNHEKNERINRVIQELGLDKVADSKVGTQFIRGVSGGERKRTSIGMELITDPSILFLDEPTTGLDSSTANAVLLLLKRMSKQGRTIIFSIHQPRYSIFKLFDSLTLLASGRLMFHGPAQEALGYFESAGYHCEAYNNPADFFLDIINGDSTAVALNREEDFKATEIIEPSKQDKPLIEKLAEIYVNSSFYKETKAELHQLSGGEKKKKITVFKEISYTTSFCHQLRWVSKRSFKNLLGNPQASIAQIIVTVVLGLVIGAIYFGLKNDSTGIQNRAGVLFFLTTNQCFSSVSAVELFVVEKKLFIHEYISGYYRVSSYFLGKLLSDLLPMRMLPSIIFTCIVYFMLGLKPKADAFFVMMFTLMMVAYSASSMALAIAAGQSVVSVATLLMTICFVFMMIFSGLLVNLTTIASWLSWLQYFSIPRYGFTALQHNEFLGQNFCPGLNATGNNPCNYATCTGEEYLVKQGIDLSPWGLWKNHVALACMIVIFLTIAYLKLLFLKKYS
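System: two drug-resistant human cell lines, ABCG2 and ABCB1; controls: nicardipine high and DMSO low controls; times: 10 min exposure at 25 °C with rotation, no wash; detection: flow cytometry of retained JC-1 fluorescence; read-out basis: percent efflux inhibition, scaled nicardipine 100% to DMSO 0%; doses: one concentration, 6.6 µM final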
MEKK3 PB1 HTS: modulators (inhibitors or enhancers) of MEK5 binding to human MEKK3 PB1 domain | Q99759 | bead-based flow cytometry, Alexa488-MEK5 binding to MEKK3; actives lie on both sides; 0 = blocked by unlabeled MEK5, 100 = vehicle | binding response (% of control), % at 10 µM | hit rate 1.4% among 290,000 | AID 1529;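 active = binding response more than 3 SD above or below the average of its plate-row segment, actives on both sides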;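 also: Alexa488 bead fluorescence after subtracting the streptavidin-only scavenger bead signal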
Efflux pump mplx: blocks antifungal efflux pumps in multiplex yeast assay. hit rate 0.44% among 330,000. inhibition, % at 10 µM. S. cerevisiae Candida pump triplex, Nile Red efflux;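 active = plate passing quality check with inhibition over a set limit, or well fluorescence over plate mean plus 4 SD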;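 also: Nile Red retained in pooled yeast measured as flow cytometry median fluorescence; 0% = buffer negative control and 100% = Enniatin B positive control; higher means more Nile Red kept so more efflux inhibition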
ABCB1 block: inhibitors of human ABCB1 transporter, ABCG2 counter-screen; P08183; CCRF-Adr cells, JC-1 efflux, flow cytometry; inhibition, % at 6.6 µM; hit rate 0.067% among 190,000; in the data active = inhibition above about 40%;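 also: 0% = vehicle and 100% = reference inhibitor; higher value means more JC-1 retained so stronger ABCB1 efflux block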
MEKK2 mut-MEK5: signal of MEK5 binding to mutant human MEKK2 PB1 domain. bead flow cytometry, Alexa488-MEK5 binding to MEKK2 mutant. hit rate 0.35% among 290,000. AID 1530. percent response, % at 10 µM; in the data active = percent response above about 24%, passing the limit was not always enough
MEKK2 WT-MEK5: raises or lowers MEK5 binding to wildtype human MEKK2 PB1 domain; AID 1531; binding response (% of control), % at 10 µM; hit rate 1.1% among 290,000; bead flow cytometry, Alexa488-MEK5 binding to MEKK2 WT; actives lie on both sides; in the data active = binding response below about 67% or above about 130%
Cmpd fluor yeast: flagged as fluorescent in efflux inhibitor counter-screen. fluorescence ratio to DMSO, % at 10 µM. hit rate 4% among 1,700. AID 588517. S. cerevisiae AD/pABC3, compound fluorescence, flow cytometry. shares compounds with Efflux pump mplx;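 active = fluorescence ratio to DMSO above its plate's cutoff, the plate mean ratio plus 5 SD, cut at about 210% in these data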;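 also: unstained yeast with no Nile Red so the signal is compound autofluorescence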
CaMdr1 efflux inh: inhibitors of Candida albicans Mdr1 efflux pump. AID 588518. S. cerevisiae AD/CaMDR1, Nile Red efflux, flow cytometry. hit rate 1% among 1,700. inhibition, % at 10 µM. shares compounds with Efflux pump mplx; in the data active = inhibition above about 26%;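 also: 0% = DMSO vehicle and 100% = reference inhibitor; higher means more Nile Red retained so more efflux inhibition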
CaCdr2 efflux inh: inhibitors of Candida albicans Cdr2 efflux pump | shares compounds with Efflux pump mplx | S. cerevisiae AD/CaCDR2, Nile Red retention, flow cytometry | hit rate 4% among 1,700 | AID 588520 | Nile Red retention ratio vs DMSO, % at 10 µM; in the data active = Nile Red retention ratio vs DMSO above about 190%;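 also: higher ratio means more blocking of Cdr2 efflux of the dye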
Cdr1 pump inh: blocks the Candida albicans Cdr1 efflux pump in yeast; shares compounds with Efflux pump mplx; S. cerevisiae AD/CaCDR1, Nile Red efflux, flow cytometry; inhibition, % at 10 µM; hit rate 1% among 1,700; AID 588522;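 active = inhibition above the screen-wide mean plus twice its standard deviation, cut at about 32% in these data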
Starred values were filed as active, the others as inactive; / = not tested or not shown. Compounds with a hit are over-represented: about 2.5% of the library has one in this group of screens.

SMILES	ABCG2 inh	MEKK3 PB1 HTS	Efflux pump mplx	ABCB1 block	MEKK2 mut-MEK5	MEKK2 WT-MEK5	Cmpd fluor yeast	CaMdr1 efflux inh	CaCdr2 efflux inh	Cdr1 pump inh
COc1cc(CN2CC(=O)N(c3cc(Cl)ccc3C)C2=S)cc(OC)c1OC	/	97	0	/	-1	93	/	/	/	/
CCCCn1nc(C(=O)NNC(=O)c2ccncc2)c2ccccc2c1=O	/	98	0	/	3	104	/	/	/	/
CCC(=O)N(Cc1ccc(C)cc1)Cc1cc2cc3c(cc2[nH]c1=O)OCO3	1	99	11*	0	4	104	105	0	108	0
CCN(CC)C(=O)[C@H]1C[C@H](CC(=O)NCc2cccc(C(F)(F)F)c2)C(=O)N2CCc3c([nH]c4cc(-c5ccco5)ccc34)[C@]12C	/	/	0	/	/	/	/	/	/	/
COc1ccccc1-n1c(=O)[nH]c2c(C(N)=O)nc(-c3cccnc3)nc21	/	99	0	/	7	92	/	/	/	/
Cc1ccc2c(nc3s/c(=C\c4ccc(-c5ccccc5C(=O)O)o4)c(=O)n32)c1C	/	101	0.7*	/	-4	92	102	0	121	0
CCCN(c1ccccc1C(=O)O)S(=O)(=O)c1ccc2c(c1)n(C)c(=O)n2C	/	93	0	/	1	96	/	/	/	/
CC(=O)Nc1nonc1NC(=O)c1ccc(F)cc1	12	109	0	0	-2	105	/	/	/	/
COc1ccc(C2CC(c3ccccc3C(F)(F)F)=NN2c2ccc(S(N)(=O)=O)cc2)cc1 (centres undefined)	/	/	56*	/	/	/	93	0	114	0
Cc1ccc(S(=O)(=O)Nc2cc(C)c(O)c(Sc3n[nH]c(C)n3)c2)cc1	/	102	0	/	-1	102	99	-1	109	0
O=c1[nH]c2cc(Cl)ccc2n1-c1ccccc1	6	110	0	1	6	107	/	/	/	/
CCn1c(SCC(=O)c2ccc(C)cc2)nnc1-c1ccncc1	26	106	8.2*	-2	7	107	114	0	114	0
OCCN1CCN(CC/C=C2/c3ccccc3Sc3ccc(Cl)cc32)CC1	/	/	0	/	/	/	/	/	/	/
CN1CCN(C(=O)c2c(O)c3cccc4c3n(c2=O)CC4)CC1	26	96	0	1	-3	96	/	/	/	/
O=[N+]([O-])c1cc(C(F)(F)F)ccc1NCCc1ccccn1	/	/	0.9*	/	/	/	103	0	121	0
O=C(COC(=O)/C=C/c1cccc(F)c1)NC(=O)NCc1ccccc1	/	/	0	/	/	/	/	/	/	/
O=C(C1CCCCC1)N1CCCC(c2nc(-c3ccc(F)cc3)no2)C1 (centres undefined)	0	104	8.2*	0	6	106	104	0	112	0
Cn1c(=O)[nH]c(=O)c2c1nc(CN1CCN(c3cccc(Cl)c3)CC1)n2CCCc1ccccc1	3	99	0	3	-5	95	/	/	/	/
N#C/C(=C\c1ccc([N+](=O)[O-])o1)C(=O)Nc1ccc(F)cc1	-1	113	1.6*	0	0	107	275*	1	172	1
CSc1nn2c(C(F)(F)F)cc(C(F)(F)F)nc2c1C(N)=O	/	91	0	/	-15	88	/	/	/	/
Cc1cc(OCC(=O)N2CCc3ccccc3C2)c(C)cc1Br	/	104	0	/	3	106	/	/	/	/
Cc1ccccc1CN1CCN(S(=O)(=O)c2ccc(F)cc2)CC1	-2	103	0	0	-3	104	/	/	/	/
CCCc1nnc(-c2cc(OC)c(OC)c(OC)c2)o1	14	107	1.9*	1	-1	104	105	0	106	0
CCOCCCNC(=S)N1CCN(c2nc(-c3ccccc3)cs2)CC1	/	101	0	/	6	106	/	/	/	/
CCN1CCN(C(=O)CN(c2ccc(F)cc2)S(=O)(=O)c2ccc(OC)c(OC)c2)CC1	/	99	0	/	5	104	/	/	/	/
SMILES	ABCG2 inh	MEKK3 PB1 HTS	Efflux pump mplx	ABCB1 block	MEKK2 mut-MEK5	MEKK2 WT-MEK5	Cmpd fluor yeast	CaMdr1 efflux inh	CaCdr2 efflux inh	Cdr1 pump inh
Cc1cc(NCc2ccccc2)nc2ccccc12	2	99	0	0	3	106	/	/	/	/
Cc1ccc(C)c(-c2cc(C(=O)Nc3sc(C)c(C)c3C(N)=O)c3ccccc3n2)c1	1	106	0	1	4	109	98	0	104	0
COc1ccc(NC(=O)Nc2ccc(Cc3ccncc3)cc2)c(OC)c1	6	87	0	1	-3	92	/	/	/	/
N#Cc1ncc(-c2ccc3c(c2)OCCOCCOCCOCCO3)nc1C#N	17	105	9.6*	2	0	102	89	0	112	0
O=C(O)C(c1ccccc1)N1C(=O)/C(=C\c2ccc(O)c(O)c2)SC1=S (centres undefined)	/	105	2.0*	/	0	101	116	0	125	0
Cc1cccc(NC(=O)CN(CCc2ccccc2)S(C)(=O)=O)c1	/	98	0	/	1	101	/	/	/	/
CC1CC(C)CN(CCCNC(=O)CN2C(=O)CSc3ccc(S(=O)(=O)N4CCCCC4)cc32)C1 (centres undefined)	/	96	0.6*	/	-1	99	99	0	109	0
CCN(CCO)Cc1csc2cc(C)ccc12	0	98	7.5*	1	-2	100	88	0	96	0
C[C@H](NC(=O)c1ccc(C(C)(C)C)cc1)C(=O)N1CCN(C/C=C/c2ccccc2)CC1	/	/	0.9*	/	/	/	92	0	94	0
COCCCNC(=S)NC1CC2CCCC(C1)N2Cc1cccs1 (centres undefined)	16	79	0	0	-9	87	/	/	/	/
COc1ccc(C(C(=O)NC(C)(C)C)N(CCO)C(=O)CCC(=O)Nc2cc(C)on2)cc1 (centres undefined)	/	102	0	/	-2	102	97	0	102	0
Cc1c(Cl)cccc1-n1c(SCC(=O)NCc2cccs2)nnc1-c1ccncc1	2	104	0	0	3	106	/	/	/	/
CC(=O)NCCOc1nc(N(C)C)nc(N2CCOCC2)n1	3	102	0.5*	1	11	107	95	0	112	0
COc1ccc(-c2cnc(SCC(=O)Nc3nc(C(C)(C)C)cs3)n2Cc2ccco2)cc1	2	94	0.4*	0	1	105	115	0	129	0
COc1cc(/C=C/C(=O)c2ccc(O)cc2)ccc1OCC#N	-1	92	11*	-1	-2	93	95	0	108	0

High-throughput results from PubChem BioAssay.
